Converted amounts (≈) assume the structure as drawn.
Key:
Type in all cases: functional
Aspergillus terreus [1] = experiment: Antifungal activity against Aspergillus terreus by EUCAST method
Aspergillus flavus [2] = experiment: Antifungal activity against Aspergillus flavus
Sporothrix schenckii = experiment: Antifungal activity against Sporothrix schenckii
In short: (§1)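 Broth microdilution following the EUCAST reference procedure for spore-forming moulds, in flat-bottom plates with RPMI 1640 plus 2% glucose. Inoculum was 2 × 10^5 to 5 × 10^5 CFU/ml. MICs were read visually at 24 and 48 h as 100% growth reduction versus a drug-free control for polyenes and azoles. MEC was used for caspofungin. Tests were run in duplicate and repeated twice.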

Clavispora lusitaniae = experiment: Antifungal activity against Candida lusitaniae by EUCAST method
In short: (§2)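 Broth microdilution in flat-bottom plates in RPMI 1640 with 2% glucose; inoculum 0.5 × 105 to 2.5 × 10^5 CFU/ml. MICs were read spectrophotometrically at 24 h. AMB endpoint: ≥90% growth reduction vs drug-free control well. Azole and CPF endpoint: 50% reduction in optical density. MFC was taken as the lowest concentration giving 99% killing.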

Candida tropicalis [3] = experiment: Antifungal activity against Candida tropicalis; in short: as §2
Curvularia australiensis [4] = experiment: Antifungal activity against Bipolaris australiensis by EUCAST method
In short: (§3)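 Dematiaceous fungi were tested by the EUCAST spore-forming mold reference procedure: flat-bottom microdilution plates, RPMI 1640 plus 2% glucose, inoculum 2 × 105 to 5 × 10^5 CFU/ml. Endpoints were read visually at 24 and 48 h. Polyenes and azoles: 100% growth reduction vs drug-free control. CPF: minimum effective concentration. Run in duplicate and repeated twice.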

Penicillium sp. [5] = experiment: Antifungal activity against Penicillium species by EUCAST method
Pichia kudriavzevii [6] = experiment: Antifungal activity against Candida krusei
In short: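 EUCAST broth microdilution for yeasts in flat-bottom plates, RPMI 1640 with 2% glucose, inoculum 0.5 × 105 to 2.5 × 10^5 CFU/ml. […] MFC is the lowest concentration giving 99% killing.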

Curvularia lunata = experiment: Antifungal activity against Curvularia lunata by EUCAST method; in short: as §3
[7] = Antifungal activity against Rhizopus microsporus var. oligosporus by EUCAST method; in short: as §1
Rhizopus arrhizus = experiment: Antifungal activity against Rhizopus oryzae; in short: as §1
Aspergillus fumigatus = experiment: Antifungal activity against Aspergillus fumigatus
[8] = system: Meyerozyma guilliermondii; experiment: Antifungal activity against Candida guilliermondii by EUCAST method; in short: as §2
Geotrichum candidum = experiment: Antifungal activity against Geotrichum candidum
Fusarium solani = experiment: Antifungal activity against Fusarium solani
Lichtheimia corymbifera [9] = experiment: Antifungal activity against Absidia corymbifera
Candida albicans = experiment: Antifungal activity against Candida albicans; in short: as §2
Scedosporium apiospermum = experiment: Antifungal activity against Scedosporium apiospermum by EUCAST method; in short: as §1
Rhizomucor = experiment: Antifungal activity against Rhizomucor species by EUCAST method; in short: as §1
Talaromyces marneffei [10] = experiment: Antifungal activity against Penicillium marneffei
Lichtheimia corymbifera [11] = experiment: Antifungal activity against Absidia corymbifera by EUCAST method
Pichia kudriavzevii [12] = experiment: Antifungal activity against Candida krusei by EUCAST method; in short: as §2
Candida parapsilosis = experiment: Antifungal activity against Candida parapsilosis; settings: Lodderomyces parapsilosis; in short: as §2
Talaromyces marneffei [13] = experiment: Antifungal activity against Penicillium marneffei by EUCAST method
Aspergillus terreus [14] = experiment: Antifungal activity against Aspergillus terreus
Candida tropicalis [15] = experiment: Antifungal activity against Candida tropicalis by EUCAST method; in short: as §2
Curvularia australiensis [16] = experiment: Antifungal activity against Bipolaris australiensis; in short: as §3
Trichosporon inkin [17] = experiment: Antifungal activity against Trichosporon inkin by EUCAST method
In short: (§4)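 Nonfermentative yeasts were tested by the EUCAST microdilution recommendations with one change: plates were sealed and agitated at 350 rpm and 30°C for 48 h.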

[18] = system: Meyerozyma guilliermondii; experiment: Antifungal activity against Candida guilliermondii; in short: as §2
Mucor = experiment: Antifungal activity against Mucor species by EUCAST method
Aspergillus flavus [19] = experiment: Antifungal activity against Aspergillus flavus by EUCAST method
Trichosporon inkin [20] = experiment: Antifungal activity against Trichosporon inkin; in short: as §4
Penicillium sp. [21] = experiment: Antifungal activity against Penicillium species
[22] = Antifungal activity against Rhinocladiella aquaspersa by EUCAST method; in short: as §3
Lomentospora prolificans = experiment: Antifungal activity against Scedosporium prolificans; in short: as §1

`C[C@@H]1[C@H](O)[C@@H](C)/C=C/C=C/C=C/C=C/C=C/C=C/C=C/[C@H](O[C@@H]2O[C@H](C)[C@@H](O)[C@H](N)[C@@H]2O)C[C@@H]2O[C@](O)(C[C@@H](O)C[C@@H](O)[C@H](O)CC[C@@H](O)C[C@@H](O)CC(=O)O[C@H]1C)C[C@H](O)[C@H]2C(=O)O` [AMPHOTERICIN B] gave an MIC (Aspergillus terreus [1]) of 2.82 µg/mL (≈ 3.05 µM), an MFC (Aspergillus flavus [2]) greater than 4 µg/mL and an MFC (Sporothrix schenckii) greater than 8 µg/mL. The MIC (Clavispora lusitaniae) was 1.16 µg/mL (≈ 1.26 µM), the MFC (Candida tropicalis [3]) was 0.5 µg/mL (≈ 0.541 µM) and the MIC (Curvularia australiensis [4]) was 1 µg/mL (≈ 1.08 µM). The MIC (Penicillium sp. [5]) was 0.75 µg/mL (≈ 0.812 µM), the MFC (Pichia kudriavzevii [6]) was 0.5 µg/mL (≈ 0.541 µM) and the MIC (Curvularia lunata) was 0.75 µg/mL (≈ 0.812 µM). It also gave an MIC [7] of 1 µg/mL (≈ 1.08 µM), an MFC (Rhizopus arrhizus) of 4 µg/mL (≈ 4.33 µM) and an MFC (Aspergillus fumigatus) of 0.5 µg/mL (≈ 0.541 µM). It also gave an MIC [8] of 1 µg/mL (≈ 1.08 µM), an MFC (Geotrichum candidum) greater than 4 µg/mL and an MFC (Fusarium solani) greater than 8 µg/mL. It also gave an MFC (Lichtheimia corymbifera [9]) of 1 µg/mL (≈ 1.08 µM), an MFC (Candida albicans) of 2 µg/mL (≈ 2.16 µM) and an MIC (Scedosporium apiospermum) of 2.66 µg/mL (≈ 2.88 µM). For the same compound, the MIC (Rhizomucor) was 0.58 µg/mL (≈ 0.628 µM), the MFC (Talaromyces marneffei [10]) was greater than 4 µg/mL and the MIC (Lichtheimia corymbifera [11]) was 1 µg/mL (≈ 1.08 µM). For the same compound, the MIC (Pichia kudriavzevii [12]) was 0.51 µg/mL (≈ 0.552 µM), the MFC (Candida parapsilosis) was 4 µg/mL (≈ 4.33 µM) and the MIC (Talaromyces marneffei [13]) was 1.5 µg/mL (≈ 1.62 µM). For the same compound, the MFC (Aspergillus terreus [14]) was greater than 4 µg/mL, the MIC (Candida tropicalis [15]) was 0.38 µg/mL (≈ 0.411 µM) and the MFC (Curvularia australiensis [16]) was 1 µg/mL (≈ 1.08 µM). The MIC (Trichosporon inkin [17]) was 0.5 µg/mL (≈ 0.541 µM), the MFC [18] was 2 µg/mL (≈ 2.16 µM) and the MIC (Mucor) was 0.73 µg/mL (≈ 0.79 µM). The MIC (Aspergillus flavus [19]) was 1.51 µg/mL (≈ 1.63 µM), the MFC (Trichosporon inkin [20]) was 1 µg/mL (≈ 1.08 µM) and the MFC (Penicillium sp. [21]) was greater than 4 µg/mL. The MIC [22] was 1 µg/mL (≈ 1.08 µM) and the MFC (Lomentospora prolificans) was greater than 8 µg/mL.

Source: ChEMBL document CHEMBL1275524, “Activities of antifungal agents against yeasts and filamentous fungi: assessment according to the methodology of the European Committee on Antimicrobial Susceptibility Testing” (2008)
